Bioassay records (PubChem)
V-ATPase pH – regulators of yeast V-ATPase proton pumping, primary screen, pHLuorin cytosolic pH fluorescence. S. cerevisiae. response, % at 10 µM. 0.37% of 350,000 active; in the data active means response mostly above about 7.3%, no sharp cut-off; inactive means mostly below about 5.4%; further: actives read high
MIN6 prolif – inducers of MIN6 beta-cell proliferation, primary screen, ATP luminescence, uHTS | MIN6 cells proliferation, ATPlite luminescence, 48 h; cells starved in 0.2% serum; 100% = growth in 10% serum | proliferation, % at 10 µM | 0.29% of 330,000 active | AID 2380, 2010;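 active means compounds whose signal lies at least 3.5 SD above the mean of all wells on their plate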;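 further: 0% = DMSO-treated cells in low-serum medium and 100% = 10% serum control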
proKLK7 act – proKLK7 zymogen activators, primary screen, biochemical, fluorescence intensity; purified proKLK7, EDANS-DABCYL substrate fluorescence; 100% is mature enzyme control, 0% vehicle; Kallikrein-7 (Homo sapiens), P49862; 0.9% of 370,000 active; activation, % at 7 µM;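 active means activation above the mean of all tested compounds plus 3 SD, computed per campaign excluding outliers beyond control limits, cut at about 13% in these data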
Target sequence (P49862 whole entry, looked up): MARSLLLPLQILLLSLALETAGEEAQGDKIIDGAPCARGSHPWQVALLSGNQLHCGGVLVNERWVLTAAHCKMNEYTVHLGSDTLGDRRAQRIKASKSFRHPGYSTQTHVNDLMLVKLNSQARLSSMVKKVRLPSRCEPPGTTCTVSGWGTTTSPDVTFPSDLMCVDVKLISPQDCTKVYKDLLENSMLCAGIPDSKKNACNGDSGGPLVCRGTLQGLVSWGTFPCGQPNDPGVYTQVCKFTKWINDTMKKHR
Yeast superoxide – reduction of superoxide in aged yeast, primary screen, HTS; AID 2690, 2010; 0.18% of 330,000 active; superoxide response (% of plate mean), % at 10 µM; S. cerevisiae aged cells, superoxide DHE fluorescence; hits give low values;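 active means superoxide response under a set limit, about three screen SD below normal, cut at about 65% in these data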;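 further: yeast aged for seven days with compound at 30 °C before DHE staining; 100% = average MFI of all compound-treated wells on the plate with controls excluded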
Rce1 inhib – yeast Rce1p protease inhibitors, primary screen, biochemical, fluorescence, cell-free homogeneous. yeast membranes, quenched prenylated peptide cleavage fluorescence. 0.27% of 290,000 active. calls only;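 active means fall in fluorescence gain of 50% or more versus controls, with final raw signal at or below 3038400; inconclusive means same 50% fall but final raw signal above 3038400; inactive means fall in fluorescence gain under 50%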;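 further: plate controls were neutral control wells for no effect and wells lacking membranes for full effect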
Target sequence (Q03530 whole entry, looked up): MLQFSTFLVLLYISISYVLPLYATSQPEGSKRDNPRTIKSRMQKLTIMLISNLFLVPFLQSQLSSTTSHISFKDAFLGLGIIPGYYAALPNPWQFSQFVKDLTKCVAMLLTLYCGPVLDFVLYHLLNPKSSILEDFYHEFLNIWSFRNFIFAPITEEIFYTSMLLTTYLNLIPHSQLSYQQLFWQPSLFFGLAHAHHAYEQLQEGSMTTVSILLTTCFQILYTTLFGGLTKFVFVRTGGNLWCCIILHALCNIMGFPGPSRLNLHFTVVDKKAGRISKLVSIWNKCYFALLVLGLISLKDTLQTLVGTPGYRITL
T cell modulator – modulators of CD8 T cell-vesicle binding, primary screen, mouse 2C CD8+ T cells, flow cytometry; 2C CD8+ T cell-vesicle binding; hits give low values; response (vesicle binding), % at 7 µM; 0.068% of 330,000 active; AID 2052, 2009;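 active means response, share of CD8 T cells binding vesicles, and their 90th percentile fluorescence all below set limits, cut at about 80% in these data, passing the limit was not always enough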;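 further: values below 100% mean blocked vesicle binding to the CD8+ T cells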
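incubation = binding step 1.5 h, 37 °C, antibody labelling 20 min, ice | test system = 2C mouse CD8+ T cells | read-out basis = percent CD8+ FL2 mean versus row control | controls = Peptide-free naked vesicles (low) and QL9 vesicles with 0.7% DMSO vehicle (high) | detection = flow cytometry of vesicle-bound cells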
proKLK7 act conf – proKLK7 zymogen activators, confirmation, biochemical, fluorescence intensity, triplicate; 68% of 3,200 active; shares compounds with proKLK7 act; activation, % at 7 µM; AID 686949, 2013; purified proKLK7, EDANS-DABCYL substrate fluorescence; scaled: vehicle 0, mature enzyme 100;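 active means activation, as change over the incubation, above the mean of all tested compounds plus 3 SD, cut at about 13% in these data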
EDANS-DABCYL int – EDANS-DABCYL substrate optical interference, artefact control for kallikrein-7 zymogen activator project, biochemical, fluorescence intensity, high throughput; activation, % at 7 µM; AID 686952, 2013; no enzyme, 4 h; solvent 0%, active enzyme control 100%; 80% of 3,200 active; shares compounds with proKLK7 act;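 active means activation above the all-compound mean plus 3 SD, ignoring values outside control-based bounds, cut at about 4.8% in these data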;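 further: value is the 4 h activation minus the activation read at time zero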
EDANS interf – optically interferes with EDANS-DABCYL fluorescence, kallikrein-7 activator counter-screen; shares compounds with proKLK7 act; 20% of 250 active; EC50, µM; EDANS-DABCYL peptide fluorescence interference, no enzyme; AID 720493;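 active means compounds that raise the fluorescence signal in this interference counterscreen, with EC50 at or below 10 µM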;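 further: intact quenched peptide substrate alone read at 355 nm excitation and 520 nm emission; signal is fluorescence gain from T0 to T4 after four hours at room temperature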
Starred values were filed as active, the others as inactive; i = inactive; ? = inconclusive; . = not tested or not shown; + = active, no number. An excerpt weighted towards active compounds, which were near 1.9% of everything screened.

SMILES | V-ATPase pH | MIN6 prolif | proKLK7 act | Yeast superoxide | Rce1 inhib | T cell modulator | proKLK7 act conf | EDANS-DABCYL int | others
CCOc1ccccc1N(CC(=O)OC)S(=O)(=O)c1ccccc1 | 0.2 | 5.0 | 0.5 | 128.3 | i | 546.6 | . | .
CCN(CC)S(=O)(=O)c1ccc(N2CCCC2)c(NS(=O)(=O)c2ccccc2)c1 | -1.0 | -1.4 | 0.4 | 72.2 | i | 185.1 | . | .
CC(C)CNC(=O)OCc1cn(Cc2ccc(Cl)cc2)nn1 | . | . | -0.3 | . | . | . | . | .
O=C(Cc1nnc(NC(=O)c2ccccc2)s1)N/N=C/c1cccc(O)c1 | -3.4 | -2.3 | 0.0 | 103.8 | i | 238.6 | . | .
N#C/C(=C\c1ccc(O)cc1)C(=O)NCc1ccccc1 | -2.2 | -2.2 | 0.2 | 88.6 | i | 192.1 | . | .
COc1ccc(C2C3=C(CC(C)(C)CC3=O)N(CCN3CCOCC3)C3=C2C(=O)CC(C)(C)C3)cc1 | 4.6 | 4.0 | 12.6* | 95.8 | i | 81.6 | 5.1 | 14.9*
CCCC(=O)Nc1c(-c2ccc(OC)cc2)c(=O)c2ccccc2n1C | -3.3 | 1.9 | 17.1* | 116.9 | i | 260.1 | 19.8* | 16.6* | EDANS interf=i
COC(=O)c1ccc2c(C)c(C(C)(C)O)[nH]c2c1 | 4.0 | -1.1 | 27.6* | 96.5 | ? | 399.3 | 66.8* | 63.5*
CCCn1nc2cc(C(=O)NCc3ccc4c(c3)OCO4)ccc2c1OCC | 6.3 | 4.2 | -4.9 | 97.5 | i | 310.2 | . | .
CCCn1c(-c2cccs2)nc2nc3ccccc3nc21 | 3.3 | -0.9 | 41.5* | 104.2 | i | 676.9 | -55.1 | -64.0
COCCN(C(=O)c1ccc(-c2ccc(Cl)cc2)o1)c1c(N)n(Cc2ccccc2)c(=O)[nH]c1=O | -5.8 | -5.0 | 38.9* | 110.5 | i | 427.4 | 28.6* | 29.6*
Cc1cc(=O)oc2c3c(cc(OCC(=O)N4CCC(C(=O)O)CC4)c12)OC(C)(C)CC3 | -1.3 | -1.1 | 47.5* | 81.5 | + | 266.7 | 64.6* | 60.8*
CS(=O)(=O)Nc1ccc(-c2cn3cccnc3n2)cc1 | -0.6 | -0.3 | 123.3* | 104.6 | i | 278.0 | 38.7* | 38.6*
CC(C)CN1C(=O)c2ccc(NC(=O)c3cccs3)cc2C1=O | 0.4 | -2.0 | 12.9* | 94.2 | i | 272.1 | -15.5 | -13.5
C[C@H](CO)N1C[C@H](C)[C@@H](CN(C)S(=O)(=O)c2ccccc2C#N)OCc2cnnn2CCCC1=O | 0.6 | . | 1.3 | . | . | . | . | .
CN(CCOC(=O)CC1C=CCC1)C1CN(Cc2cn(Cc3ccccc3Cl)nn2)S(=O)(=O)C1 (stereo unspecified) | . | . | 0.1 | . | . | . | . | .
O=C(NC1CC1)c1ccccc1 | -2.5 | . | -0.4 | . | . | . | . | .
Cc1ccc(C)c(OCc2cc(C(=O)N3CC[C@H](O)C3)no2)c1 | -0.4 | -0.4 | 0.9 | 87.5 | i | 93.4 | . | .
O=C(O)CCC(=O)NN1C(=O)c2ccccc2NC1c1ccc(F)cc1 (stereo unspecified) | 4.5 | -0.1 | 17.4* | 114.7 | i | 262.3 | 37.9* | 30.6* | EDANS interf=>69.5
Fc1cccc(/C=N/Nc2cc(N3CCOCC3)ncn2)c1 | -3.7 | -2.5 | -0.6 | 95.5 | i | 179.7 | . | .
C=C(C)c1cccc(C(C)(C)NC(=O)N2CCN(C(=O)OCC)CC2)c1 | -0.1 | . | -0.5 | . | . | . | . | .
N#Cc1cc(-c2ccccc2)c[nH]c1=O | -1.7 | -1.4 | 19.6* | 99.9 | i | 341.7 | 7.2 | 10.3*
Oc1ccccc1-c1nc(NCc2ccco2)c2ccccc2n1 | 8.9 | -1.8 | 12.7* | 104.1 | i | 222.9 | 1.9 | 13.0*
COCCn1c(-c2cccs2)nc2nc3ccccc3nc21 | 8.5 | -1.4 | 37.7* | 125.3 | i | 264.6 | 68.5* | 73.0*
CC(=O)c1cccc(NC(=O)COC(=O)C2=COCCO2)c1 | -0.9 | 1.6 | 0.1 | 90.1 | . | 345.2 | . | .
SMILES | V-ATPase pH | MIN6 prolif | proKLK7 act | Yeast superoxide | Rce1 inhib | T cell modulator | proKLK7 act conf | EDANS-DABCYL int | others
COCCCN1C(=O)[C@H](CC(=O)NCC23CC4CC(CC(C4)C2)C3)[C@]2(C(=O)OC)CCCCC=C12 | . | . | 0.3 | . | . | . | . | .
C=CCn1c(=O)[nH]c(=O)c2c(N)c(C(=O)c3ccc(OC)cc3)sc21 | -1.6 | . | -44.0 | . | . | . | . | .
O=C(c1ccc(-c2ccc([N+](=O)[O-])cc2)o1)N1CCN(S(=O)(=O)c2cccs2)CC1 | 2.8 | -7.8 | -1.4 | 88.2 | . | 877.5 | . | .
CCOC(=O)c1c(C)oc2c1c(CN1CCN(CCO)CC1)c(O)c1ccccc12 | 0.7 | . | 3.6 | . | . | . | . | .
CCN(CC)c1cccc(OCC(=O)N2c3ccccc3CC2C)c1 (stereo unspecified) | 0.9 | -3.4 | -0.4 | 112.7 | . | 435.7 | . | .
O=C(Nc1ccc2[nH]c(=O)[nH]c2c1)c1c(F)c(F)c(F)c(F)c1F | 1.8 | -2.8 | 18.9* | 107.9 | i | 122.7 | 28.8* | 22.2* | EDANS interf=i
CCc1c(C)c2cc(Cl)c(O)c(CN(CC)CC)c2oc1=O | 0.3 | 1.5 | 53.0* | 94.0 | ? | 443.5 | 73.3* | 83.2*
Cc1cc(NCCCO)n2c(nc3ccccc32)c1C#N | 0.4 | -1.8 | 14.8* | 108.5 | i | 587.6 | 50.6* | 70.0*
CC1CN(CC(=O)Nc2nc(-c3ccc(Cl)cc3)cs2)CC(C)O1 (stereo unspecified) | -1.3 | . | 49.6* | 109.7 | i | 180.5 | 0.9 | 0.7
CCn1c2ccccc2c2cc(NC(=O)CN3CCCC3)ccc21 | -0.3 | -2.0 | 81.9* | 98.0 | i | 720.4 | -0.8 | -0.5
OC1CNc2c(ccc3ccccc23)C1 (stereo unspecified) | -3.1 | . | 14.3* | . | . | . | 1.3 | -6.4
COc1ccc2[nH]c3c(=O)n(Cc4ccncc4)cnc3c2c1 | -2.9 | 3.1 | 12.7* | 111.7 | i | 424.5 | 7.5 | 9.8*
COC(=O)c1cc(-c2ccc3ccccc3c2)c(=O)n2c1CCC2 | . | . | -0.7 | . | . | . | . | .
